PubChem BioAssay AID2805 (Sanford-Burnham Center for Chemical Genomics, 2010)
Among all 330,000 compounds or so, about 780 (0.24%) were called active. This is one part of a sample in which actives are shown more often than they occur.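 The calls were made as follows: active = activation factor of at least 2 at 20 µM; inactive = the rest.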

Test system: intestinal alkaline phosphatase [Mus musculus]
Assay: activators of mouse IAP, primary screen, biochemical, luminescence, uHTS (AID 2805)
Details: muIAP, CDP-Star luminescence, 30 min; at 10 µM; stronger effect = higher value; 1 = vehicle-only enzyme signal, 0 = enzyme-free wells
Procedure, shortened: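 Assay system: mouse IAP enzyme; Reagent: CDP-Star chemiluminescent phosphatase substrate; Compound: DMSO-dissolved test compounds; Incubation: 30 min, room temperature; Technique: luminescence from enzymatic CDP-Star hydrolysis; Controls: DMSO-only wells and no-enzyme negative control.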

SMILES	activation factor
COC(=O)c1ccc(NC(=O)C(C)N2C(=O)c3ccccc3C2=O)cc1 (stereo unspecified)	0.997 (inactive)
CCc1ccc(-n2c(SCc3cc(=O)n4cc(Br)ccc4n3)nc3[nH]ncc3c2=O)cc1	0.976 (inactive)
Cc1ccc(NC(=S)NCc2ccccc2Cl)c(C)c1	1.27 (inactive)
COc1ccc(S(=O)(=O)NCC(=O)NC2CC2)cc1OC	0.966 (inactive)
CCN(CC(=O)Nc1ccccc1C(=O)NC1CC1)Cc1cccs1	0.951 (inactive)
FC(F)(F)Oc1ccc(NC(=S)NCc2ccccc2)cc1	1.66 (inactive)
Cc1cccc(-c2oc3ccc(-c4ccc5c(c4)OCO5)cc3c2C#Cc2cncn2C)c1	0.937 (inactive)
S=C(NCc1ccco1)NCc1ccccc1Cl	1.01 (inactive)
O=C(NCc1ccc2c(c1)OCO2)C12CC3CC(CC(C3)C1)C2	0.999 (inactive)
COc1cccc(N(C(=O)c2ccn[nH]2)C2(C(=O)Nc3c(C)cccc3C)CCCCC2)c1	3.3 (active)
CCn1cc(CN2CCC(n3nccc3NC(=O)CCCc3ccccc3)CC2)c(C)n1	1.22 (inactive)
COc1ccc(NC(=O)N(C)C[C@H]2Oc3ccc(NC(=O)C4CC4)cc3C(=O)N([C@H](C)CO)C[C@@H]2C)cc1	1.05 (inactive)
O=C(NC1CCCC1)C1CCN(C(=O)Nc2cccc(Cl)c2)CC1	1.03 (inactive)
S=C(NCc1ccc(Cl)cc1)NC12CC3CC(CC(C3)C1)C2	3.89 (active)
C=C(Br)Cn1c(CCCC)nc2ccccc21	0.968 (inactive)
Cc1ccoc1C(=O)Nc1cccc(Oc2ccccc2)c1	0.9 (inactive)
Cc1ccc(CN(C)Cc2cc(=O)oc3cc(C)c(Cl)cc23)cc1	0.989 (inactive)
O=C(C1=C[C@H](c2ccc(C(F)(F)F)cc2)C[C@H](OCc2ccc(CO)cc2)O1)N1CCN(Cc2ccccc2)CC1	1.05 (inactive)
CC(C)S(=O)(=O)c1csc(NC(=O)Nc2ccc(Cl)cc2)c1Cl	2.9 (active)
CCCSc1ccc([C@H]2N[C@@](Cc3ccccc3)(C(=O)OC)[C@H]3C(=O)N(C)C(=O)[C@@H]23)cc1	1.04 (inactive)
CC(=O)N(CC(O)CO)c1c(I)c(C(=O)NCC(O)CO)c(I)c(C(=O)NCC(O)CO)c1I (stereo unspecified)	1.05 (inactive)

SMILES	activation factor
C/C(=N\Nc1nc2ccccc2[nH]1)c1cccs1	1.07 (inactive)
Cc1c(C(C)(C)O)[nH]c2ccc(C#N)cc12	1.11 (inactive)
COc1cc(CN2CCC(n3nccc3NC(=O)CCCc3ccccc3)CC2)ccc1O	1.47 (inactive)
O=C(Cn1ncc2c3ccccc3n(Cc3ccccc3)c2c1=O)NCCCN1CCOCC1	0.993 (inactive)
Cc1noc(C)c1S(=O)(=O)N(CC(=O)Nc1ccc2c(c1)OCCO2)c1ccc(C(C)C)cc1	2.03 (active)
COC(=O)Cc1ccc(NC(=S)NCc2ccc(Cl)cc2)cc1	1.52 (inactive)
COc1cccc(N(Cc2nnc3n2CCCCC3)C(=O)Nc2ccccc2F)c1	1.08 (inactive)
CCn1cc(CN2CCC(C(=O)Nc3cccc(-c4cccc(Cl)c4)c3)CC2)c(C)n1	3.39 (active)
Cc1cc(C(=O)NCCc2ccc(Cl)cc2)n(-c2ccccc2)n1	1.02 (inactive)
CC(=O)N1CCN(CC(=O)Nc2ccc(C)c(F)c2)CC1	1.06 (inactive)
CC(=O)c1cc(CN2CCC(C(=O)Nc3cccc(-c4cscn4)c3)CC2)cs1	1.08 (inactive)
Cc1ccc(C(=O)c2coc3ccc(O)c(CN(C)C)c23)cc1	1.09 (inactive)
COCCCNC(=S)NCCNc1nc2cc(C)c(C)cc2cc1C#N	1.01 (inactive)
COCCNC(=O)c1ccc(S(=O)(=O)c2ccc(Cl)cc2)c(NC(C)=O)c1	0.896 (inactive)
N#Cc1c(C(F)(F)F)cc(-c2cccs2)nc1N1CCCCC1	1.01 (inactive)
CC(NC(=S)Nc1ccccc1)C1COc2ccccc2O1 (stereo unspecified)	1.67 (inactive)
Cc1ccc(NC(=O)COC(=O)C2CC2)cc1S(=O)(=O)N1CCOCC1	1.01 (inactive)
COC(=O)c1ccc(NC(=O)Nc2ccc(C)cc2)cc1	2.13 (active)
Cc1cc(NC(=O)Nc2ccc(Cl)cc2)n(-c2ccccc2)n1	2.3 (active)
CC(C)c1nc(SCC(=O)NC(=O)NC(C)(C)C)n[nH]1	1 (inactive)
Cc1cccc(NC(=S)NCCN(C2CCCCC2)C2CCCC2)c1	2.13 (active)

SMILES	activation factor
CC(C)CNC(=S)Nc1ccc(F)cc1	1.15 (inactive)
CS(=O)(=O)Nc1ccc(C(=O)N2CCCC2)cc1	0.947 (inactive)
CC(=O)Nc1ccc(NC(=O)CC2CCCC2)cc1	1.03 (inactive)
Cc1c(Cl)cccc1NC(=S)NCc1ccc2c(c1)OCO2	1.41 (inactive)
O=c1[nH]c(CN2CCOCC2)nc2scc(-c3ccccc3)c12	1.04 (inactive)
S=C(NCCCc1ccccc1)Nc1ccc(Br)cc1	2.09 (active)
CCc1ccccc1N1CN(Cc2ccco2)CNC1=S	0.992 (inactive)
CC(Sc1nnc(-c2ccccc2F)n1C1CC1)C(N)=O (stereo unspecified)	1 (inactive)
O=C(CSc1cccc[n+]1[O-])NCCCc1ccccc1	1.02 (inactive)
Cc1cc(C)cc(NC(=O)NC2CCN(CC(=O)Nc3cccc(Cl)c3C)CC2)c1	5.45 (active)
Cc1cc(C)cc(NC(=S)NCCc2c[nH]c3ccccc23)c1	1.3 (inactive)
CN(Cc1ccccc1)C(=O)COC(=O)/C=C/c1ccc2c(c1)OCO2	0.965 (inactive)
Cc1noc(C)c1S(=O)(=O)N(CC(=O)NCc1ccc(Cl)cc1)c1ccc2c(c1)OCO2	1.12 (inactive)
CCC(=O)N1c2ccccc2NC2=C(C(=O)CCC2)C1c1ccco1 (stereo unspecified)	1.01 (inactive)
CCCn1nnnc1NC(=O)COc1ccc(Cl)cc1C	0.94 (inactive)
Cc1cccc(NC(=O)Nc2cccc(Oc3c(F)c(F)c(F)c(F)c3F)c2)c1	3.37 (active)
O=C(Nc1cccc(F)c1)NC1CCCCCCC1	2.46 (active)
CCN1CCN(C(=O)c2cc3cc4ccc(OC)cc4nc3s2)CC1	1.07 (inactive)
CCCCCCC12CCC(C(=O)O)(CC1)CC2	1.01 (inactive)
